Inconclusive results are not listed.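 How the source made its calls, unless noted: active means RAM network inhibition above 8.4% in each of two replicates, 3 SD over the compound average; inconclusive means above 8.4% inhibition in only one replicate; inactive means 8.4% inhibition or less in each replicate.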
Columns and labels:
[1] = S. cerevisiae growth inhibition in permissive medium (OD615), pilot counter-assay for S. cerevisiae lifespan shortening project, permissive growth control (AID 705;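 active means growth inhibition above 25% in both replicates, a cutoff set 3 SD above the mean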); conditions: OD615, 24 h, at 10 µM, active compounds read high
Method in brief: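 System: S. cerevisiae with engineered DeaD lifespan system / Measured by: absorbance (optical density) at 615 nm / Read-out: reduction in yeast growth (OD615) / Times: 4 h cell pre-growth, 24 h exposure at 30 °C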

[2] = S. cerevisiae growth inhibition in restrictive medium, OD615, pilot screen, restrictive growth control, yeast lifespan reduction project (AID 706;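 active means growth inhibition above a set limit, 3 SD over mean compound inhibition, in both replicates, cut at about 43% in these data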;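 further: modified DeaD lifespan yeast strain shifted to restrictive glucose medium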); conditions: OD615, 48 h, at 10 µM, active compounds read high
Method in brief: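 System: Engineered S. cerevisiae DeaD strain | Buffer or medium: Glucose-based CSMM-D restrictive medium | Schedule: 4 h pre-incubation, 48 h exposure at 30 °C | Technique: Optical density at 615 nm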

[3] = doxorubicin toxicity protection in MRP-1 cells – H69AR cells, CellTiter-Glo, duplicate, MRP-1 activator project, pilot screen (AID 807;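 active means viability increase at or above a cutoff of the median across tested compounds plus 3 SD, cut at about 8.5% in these data, passing the limit was not always enough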;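 further: compound pretreatment 18-22 h then 72 h combined with doxorubicin; 0% = doxorubicin alone and 100% = vehicle without doxorubicin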); conditions: H69AR viability with doxorubicin, CellTiter-Glo luminescence; at 10 µM; active compounds read high
[4] = viability of HCT116 without oncogenic beta-catenin – human colon tumor cells, pilot screen (AID 823;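 active means cell viability at or below a set limit in both duplicate runs, the limit being the all-compound median minus 4 SD, cut at about 23% in these data, passing the limit was not always enough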;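 further: 0% = wells killed by 20 µM Hyamine and 100% = untreated DMSO cell wells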); conditions: HCT116 beta-catenin knockout viability, CellTiter-Glo, 60 h; at 10 µM; active compounds read low
[5] = viability of PTEN-null HCT116 cells – cell-based, HCT116 clonal line, CellTiter-Glo, pilot screen (AID 824;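 active means viability at or below 27.92% in each of two runs, the all-compound median minus 4 SD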;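 further: 0% = 20 µM Hyamine control and 100% = vehicle cell control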); conditions: HCT116 PTEN-deleted viability, 60 h, at 10 µM, active compounds read low
[6] = RAM pathway blockade in budding yeast – dse1pr::URA3 reporter, 5-FOA selection, pilot screen (AID 869;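 active means inhibition over a set limit, the all-compound mean plus 3 SD, in both replicate runs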;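 further: 0% = DMSO wells with no growth and 100% = 10 µM 1-NA-PP1 with full growth; RAM network block rescues cells from 5-FOA so hits raise OD615 growth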); conditions: S. cerevisiae dse1pr::URA3 5-FOA growth, OD615, 2 d; at 10 µM; active compounds read high; strain carries analog-sensitive mutant Cbk1 kinase
[7] = RAM signaling pathway blockade in yeast – S. cerevisiae, Pdr1DBD-CYC8 efflux-inhibited sensitized strain, primary screen (AID 1298);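 further: 0% = DMSO untreated cells without growth and 100% = 10 µM 1-NA-PP1 full growth; higher means more yeast growth rescued from 5-FOA killing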; conditions: S. cerevisiae cbk1-as DSE1-URA3 strain, 5-FOA growth OD615, 2 d; at 50 µM; active compounds read high

Cc1ccc(-c2nc(NC(=O)CSc3nnc(C)s3)ns2)cc1
inactive: growth inhibition [1] -5.46% | growth inhibition [2] 2.65% | viability increase [3] -0.8% | viability [4] 123% | viability [5] 102% | inhibition [6] 0.34% | RAM network inhibition [7] 2.66%

O=C(COc1ccc(F)cc1)Nc1nccs1
inactive: growth inhibition [1] -3.23% | growth inhibition [2] 4.43% | viability increase [3] 2.32% | viability [4] 103% | viability [5] 90.2% | inhibition [6] 3.26% | RAM network inhibition [7] 5.34%

CCOC(=O)C1=C(C)OC(N)=C(C#N)C1c1c(C)nn(-c2ccccc2)c1Cl (configuration not stated)
inactive: growth inhibition [1] -11.9% | growth inhibition [2] -20% | viability increase [3] -3.98% | viability [4] 102% | viability [5] 98.1% | inhibition [6] 3.71% | RAM network inhibition [7] 7.39%

Cc1ccc2cc(-c3noc(C4CCCCC4)n3)c(=O)[nH]c2c1
inactive: growth inhibition [1] -10.9% | growth inhibition [2] -13% | viability increase [3] -2.36% | viability [4] 112% | viability [5] 104% | inhibition [6] 3.56% | RAM network inhibition [7] 4.76%

N#CC1=C(N)SC(N)=C(C#N)C1C1CC=CCC1 (configuration not stated)
inactive: growth inhibition [1] -18.9% | growth inhibition [2] -10.4% | viability increase [3] -0.79% | viability [4] 108% | viability [5] 97.5% | inhibition [6] 2.11% | RAM network inhibition [7] 0.74%

O=C(CSc1cn(CCNC(=O)c2ccccc2)c2ccccc12)NCc1ccco1
inactive: growth inhibition [1] -4.76% | growth inhibition [2] -10.4% | viability increase [3] -5.29% | viability [4] 84.1% | viability [5] 84.3% | inhibition [6] 0.64% | RAM network inhibition [7] 5.98%

Cc1ccc(C(=O)Nc2cccc(C(=O)O)c2)cc1S(=O)(=O)N1CCCCC1
inactive: growth inhibition [1] 5.02% | growth inhibition [2] 11.4% | viability increase [3] 0.18% | viability [4] 96% | viability [5] 100% | inhibition [6] 1.35% | RAM network inhibition [7] 0.1%

O=C1c2ccccc2C(O)N1c1ccc(Cl)cc1 (configuration not stated)
inactive: growth inhibition [1] -8.19% | growth inhibition [2] -7.83% | viability increase [3] -0.07% | viability [4] 93.4% | viability [5] 95.5% | inhibition [6] 0.58% | RAM network inhibition [7] 1.49%

O=C(Cn1cnc2c(cnn2-c2ccccc2)c1=O)c1ccc(Cl)cc1
inactive: growth inhibition [1] -3.83% | growth inhibition [2] -12.3% | viability increase [3] 1.75% | viability [4] 94.3% | viability [5] 90.2% | inhibition [6] 0.5% | RAM network inhibition [7] 3.34%

CCOCN(C(=O)Cn1c(CO)nc2ccccc21)c1c(C)cccc1CC
inactive: growth inhibition [1] -10.7% | growth inhibition [2] 0.69% | viability increase [3] -3.12% | viability [4] 89.4% | viability [5] 94.4% | inhibition [6] 2.68% | RAM network inhibition [7] 7.56%

COc1ccc(C)cc1NC(=O)CN(c1ccccc1F)S(C)(=O)=O
inactive: growth inhibition [1] -8.48% | growth inhibition [2] -0.695% | viability increase [3] -1.51% | viability [4] 94.6% | viability [5] 103% | inhibition [6] -0.63% | RAM network inhibition [7] 0.32%

O=C(NCCc1ccccc1)c1ccc(Br)o1
inactive: growth inhibition [1] -7.62% | growth inhibition [2] 1.48% | viability increase [3] 0.4% | viability [4] 104% | viability [5] 103% | inhibition [6] 0.77% | RAM network inhibition [7] 1.44%

CCc1nnc(NC(=O)CN2CCOCC2)s1
inactive: growth inhibition [1] -2.81% | growth inhibition [2] -19.4% | viability increase [3] -1.62% | viability [4] 95.8% | viability [5] 101% | inhibition [6] 1.18% | RAM network inhibition [7] 6.14%

CCN(CC)c1ccc(NC(=O)C2CC3CCC2C3)cc1 (configuration not stated)
inactive: growth inhibition [1] -9.15% | growth inhibition [2] -4.45% | viability increase [3] 1.44% | viability [4] 69.6% | viability [5] 80.6% | inhibition [6] 1.14% | RAM network inhibition [7] 6.6%

C=CCSc1nc2ccccc2c(=O)[nH]1
inactive: growth inhibition [1] -16.1% | growth inhibition [2] -8.26% | viability increase [3] -0.8% | viability [4] 105% | viability [5] 95.2% | inhibition [6] 2.91% | RAM network inhibition [7] 0.79%

Cc1cc(NC(=O)CSc2c(C)[nH]c3ccccc23)no1
inactive: growth inhibition [1] -11.4% | growth inhibition [2] -4.25% | viability increase [3] -1.25% | viability [4] 104% | viability [5] 89.4% | inhibition [6] 0.94% | RAM network inhibition [7] 4.64%

CC(NC(=O)C1CCCN(S(=O)(=O)c2cnc[nH]2)C1)c1ccccc1 (configuration not stated)
inactive: growth inhibition [1] 2.1% | growth inhibition [2] 2.4% | viability increase [3] -0.99% | viability [4] 98.3% | viability [5] 97.4% | inhibition [6] -0.19% | RAM network inhibition [7] -0.35%

CC1CCc2c(sc3nc(SCc4nc(-c5ccccc5)no4)n(C)c(=O)c23)C1 (configuration not stated)
inactive: growth inhibition [1] -3.38% | growth inhibition [2] -5.98% | viability increase [3] 1.25% | viability [4] 94% | viability [5] 89% | inhibition [6] 2.21% | RAM network inhibition [7] 2.32%

COC(=O)C1=CN(C(C)C)C=C(C(=O)OC)C1c1cccc(OC)c1
inactive: growth inhibition [1] -3.31% | growth inhibition [2] -9.06% | viability increase [3] -4.15% | viability [4] 73.8% | viability [5] 63.2% | inhibition [6] 0.405% | RAM network inhibition [7] 5.46%

COc1ccc(CCNS(=O)(=O)c2ccc3c(c2)oc(=O)n3C)cc1OC
inactive: growth inhibition [1] -5.33% | growth inhibition [2] -1.19% | viability increase [3] -0.83% | viability [4] 105% | viability [5] 94.2% | inhibition [6] 2.37% | RAM network inhibition [7] 0.8%

CCOc1ccc(N2CCCCn3c2nc2c3c(=O)[nH]c(=O)n2C)cc1
inactive: growth inhibition [1] -21.9% | growth inhibition [2] -16.5% | viability increase [3] -1.1% | viability [4] 97.8% | viability [5] 98% | inhibition [6] 1.5% | RAM network inhibition [7] 2.47%

CS(=O)(=O)NCCCc1ccccc1
inactive: growth inhibition [1] -3.13% | growth inhibition [2] 9.6% | viability increase [3] -1.36% | viability [4] 96.6% | viability [5] 94.5% | inhibition [6] 0.325% | RAM network inhibition [7] -0.88%

COc1ccc(NC(=O)c2cc3c(=O)n(C)c4ccccc4c3n2C)cc1OC
inactive: growth inhibition [1] -0.735% | growth inhibition [2] -6.07% | viability increase [3] -5.17% | viability [4] 93.8% | viability [5] 80.9% | inhibition [6] 2.05% | RAM network inhibition [7] 5.74%

CCN(c1ccccc1)S(=O)(=O)c1ccc(N)cc1
inactive: growth inhibition [1] -4.66% | growth inhibition [2] -1.86% | viability increase [3] -1.02% | viability [4] 94.5% | viability [5] 98.1% | inhibition [6] 2.56% | RAM network inhibition [7] 2.68%

CC1CCCC(NC(=O)c2ccc3c(c2)N(Cc2ccccc2)C(=O)CS3=O)C1C (configuration not stated)
inactive: growth inhibition [1] 0.145% | growth inhibition [2] 4.42% | viability increase [3] -3.1% | viability [4] 70.8% | viability [5] 62.5% | inhibition [6] 0.69% | RAM network inhibition [7] 5.92%

Cc1ccc2oc(Nc3nc(C)cc(C)n3)nc2c1
inactive: growth inhibition [1] -6.34% | growth inhibition [2] 13.1% | viability increase [3] 0.49% | viability [4] 102% | viability [5] 94.8% | inhibition [6] 1.01% | RAM network inhibition [7] 0.61%

Cc1c(C(=O)NCCCN2CCOCC2)sc2nc(-c3ccccc3)cn12
inactive: growth inhibition [1] -10.7% | growth inhibition [2] -11.8% | viability increase [3] -1.59% | viability [4] 92.2% | viability [5] 96% | inhibition [6] 3.44% | RAM network inhibition [7] -0.37%

O=C(C1=C(O)C(=O)N(CCN2CCOCC2)C1c1ccncc1)c1ccco1 (configuration not stated)
inactive: growth inhibition [1] -15.4% | growth inhibition [2] 2.89% | viability increase [3] -3.57% | viability [4] 98.3% | viability [5] 93.2% | inhibition [6] 2.35% | RAM network inhibition [7] 2.42%

CS(=O)(=O)N1CCN(c2nc(-c3ccccc3)cs2)CC1
inactive: growth inhibition [1] 10.1% | growth inhibition [2] 3.18% | viability increase [3] 0.2% | viability [4] 99.9% | viability [5] 94.4% | inhibition [6] -0.535% | RAM network inhibition [7] -0.16%

Cc1ccc(CNC(=O)c2ccc(Br)o2)cc1
inactive: growth inhibition [1] -14.5% | growth inhibition [2] -1.29% | viability increase [3] -0.67% | viability [4] 96.9% | viability [5] 98.1% | inhibition [6] 0.885% | RAM network inhibition [7] 3.41%

COc1ccc(Nc2nnc(Cc3ccc(Cl)cc3)c(=O)[nH]2)c(OC)c1
inactive: growth inhibition [1] -11.1% | growth inhibition [2] -13% | viability increase [3] 1.86% | viability [4] 100% | viability [5] 95.7% | inhibition [6] 1.89% | RAM network inhibition [7] 2.35%

CCOC(=O)Cn1c(=O)oc2cc(S(=O)(=O)NCC3CCCO3)ccc21 (configuration not stated)
inactive: growth inhibition [1] -10.1% | growth inhibition [2] -10.7% | viability increase [3] -1.7% | viability [4] 99.8% | viability [5] 103% | inhibition [6] 0.325% | RAM network inhibition [7] 2.41%

CCN1CCN(c2cc(C)c3cc(NC(=O)c4cnccn4)ccc3n2)CC1
inactive: growth inhibition [1] -11.2% | growth inhibition [2] 1.29% | viability increase [3] -3.82% | viability [4] 84.5% | viability [5] 89.5% | inhibition [6] -0.02% | RAM network inhibition [7] -0.42%

Cc1noc(C)c1CSCC(=O)OCC(=O)NC1CCCCC1
inactive: growth inhibition [1] -9% | growth inhibition [2] 2.07% | viability increase [3] 0.39% | viability [4] 97.1% | viability [5] 99.3% | inhibition [6] 0.26% | RAM network inhibition [7] 2.57%

CC(=O)CC(=O)Nc1cccc2c1CCCC2
inactive: growth inhibition [1] -1.4% | growth inhibition [2] -1.66% | viability increase [3] -1.76% | viability [4] 92.6% | viability [5] 91.5% | inhibition [6] -0.665% | RAM network inhibition [7] 1.72%

COc1ccc(N2CCN(c3nc4c(c(=O)[nH]c(=O)n4C)n3Cc3ccccc3Cl)CC2)cc1
inactive: growth inhibition [1] 4.9% | growth inhibition [2] -2.96% | viability increase [3] -2.71% | viability [4] 84.6% | viability [5] 75.3% | inhibition [6] 2.07% | RAM network inhibition [7] -1.3%
